According to ChEMBL document CHEMBL1127574, “Design and synthesis of ellipticinium salts and 1,2-dihydroellipticines with high selectivities against human CNS cancers in vitro” (1994):

Tests used:
Assay type in all cases: functional
SNB-75 = test: Tested in vitro for cytotoxicity in SNB-75 cell line of CNS Cancer; conditions: Homo sapiens, read-out: Log TGI (converted)
Procedure, shortened: (§1)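 Compounds dissolved in DMSO and diluted 500-fold into aqueous medium; aliquots of the resulting solutions or suspensions added to cultured human tumor cells for 48 h. Growth read colorimetrically, either by tetrazolium reduction to formazan by viable cells or by protein staining of total cellular protein.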

CCRF-CEM [1] = test: Tested in vitro for cytotoxicity in CCRF-CEM cell line of Leukemia; conditions: Homo sapiens, read-out: Log TGI (converted)
Procedure, shortened: (§2)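 Compounds dissolved in DMSO, then diluted 500-fold into aqueous medium. The resulting aqueous solutions or suspensions were added to the cultured human tumour cell lines, and the cells were exposed for 48 h. Growth was read colorimetrically in one of two ways: a metabolic assay in which viable cells reduce a tetrazolium salt to a formazan dye, or a protein stain for total cellular protein.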

SK-MEL-2 = test: Tested in vitro for cytotoxicity in SK-MEL-2 cell line of Melanoma; conditions: Homo sapiens, read-out: Log TGI (converted); procedure, shortened: as §2
SF-539 = test: Tested in vitro for cytotoxicity in SF-539 cell line of CNS Cancer; conditions: Homo sapiens, read-out: Log TGI (converted); procedure, shortened: as §2
SK-MEL-5 = test: Tested in vitro for cytotoxicity in SK-MEL-5 cell line of Melanoma; conditions: Homo sapiens, read-out: Log TGI (converted); procedure, shortened: as §1
CCRF-CEM [2] = test: Tested in vitro for cytotoxicity in CCRF-CEM cell lines; conditions: Homo sapiens; procedure, shortened: as §2
DMS-114 = test: Tested in vitro for cytotoxicity in DMS114 cell lines; conditions: Homo sapiens; procedure, shortened: as §2
HL-60 = test: Tested in vitro for cytotoxicity in HL-60(TB) cell line of Leukemia; conditions: Homo sapiens, read-out: Log TGI (converted)
Procedure, shortened: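 Compounds were dissolved in DMSO and diluted 500-fold in aqueous medium. Aliquots of the resulting solution or suspension were added to the cultured cells for 48 h. Growth was read colorimetrically, either by tetrazolium reduction to formazan in viable cells or by a total-protein stain.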

CAKI-1 [3] = test: Tested in vitro for cytotoxicity in CAKI-1 cell lines; conditions: Homo sapiens; procedure, shortened: as §2
RXF 393 = test: Tested in vitro for cytotoxicity in RXF-393 cell line of Renal cancer; conditions: Homo sapiens, read-out: Log TGI (converted); procedure, shortened: as §2
UACC-62 = test: Tested in vitro for cytotoxicity in UACC-62 cell line of Melanoma; conditions: Homo sapiens, read-out: Log TGI (converted); procedure, shortened: as §1
UACC-257 = test: Tested in vitro for cytotoxicity in UACC-257 cell line of Melanoma; conditions: Homo sapiens, read-out: Log TGI (converted); procedure, shortened: as §1
OVCAR-8 = test: Tested in vitro for cytotoxicity in OVCAR-8 cell line of Ovarian Cancer; conditions: Homo sapiens, read-out: Log TGI (converted); procedure, shortened: as §2
HT-29 = test: Tested in vitro for cytotoxicity in HT-29 cell line of Colon Cancer; conditions: Homo sapiens, read-out: Log TGI (converted); procedure, shortened: as §2
CAKI-1 [4] = test: Tested in vitro for cytotoxicity in CAKI-1 cell line of Renal cancer; conditions: Homo sapiens, read-out: Log TGI (converted); procedure, shortened: as §2
NCI-H322M = test: Tested in vitro for cytotoxicity in NCI-H322M cell line of Non-Small Cell Lung Cancer; conditions: Homo sapiens, read-out: Log TGI (converted); procedure, shortened: as §2
KM12 = test: Tested in vitro for cytotoxicity in KM12 cell line of Colon Cancer; conditions: Homo sapiens, read-out: Log TGI (converted); procedure, shortened: as §2
IGROV-1 [5] = test: Tested in vitro for cytotoxicity in IGROV1 cell line of Ovarian Cancer; conditions: Homo sapiens, read-out: Log TGI (converted); procedure, shortened: as §2
A549 = test: Tested in vitro for cytotoxicity in A549/ATCC cell line of Non-Small Cell Lung Cancer; conditions: Homo sapiens, read-out: Log TGI (converted); procedure, shortened: as §2
SR = test: Tested in vitro for cytotoxicity in SR cell line of Leukemia; conditions: Homo sapiens, read-out: Log TGI (converted); procedure, shortened: as §1
DMS-273 = test: Tested in vitro for cytotoxicity in DMS273 cell line of Small Cell Lung Cancer; conditions: Homo sapiens, read-out: Log TGI (converted); procedure, shortened: as §2
NCI-H23 = test: Tested in vitro for cytotoxicity in NCI-H23 cell line of Non-Small Cell Lung Cancer; conditions: Homo sapiens, read-out: Log TGI (converted); procedure, shortened: as §2
HOP-62 = test: Tested in vitro for cytotoxicity in HOP-62 cell line of Non-Small Cell Lung Cancer; conditions: Homo sapiens, read-out: Log TGI (converted); procedure, shortened: as §2
HOP-92 = test: Tested in vitro for cytotoxicity in HOP-92 cell line of Non-Small Cell Lung Cancer; conditions: Homo sapiens, read-out: Log TGI (converted); procedure, shortened: as §2
K562 = test: Tested in vitro for cytotoxicity in K-562 cell line of Leukemia; conditions: Homo sapiens, read-out: Log TGI (converted); procedure, shortened: as §2
M14 = test: Tested in vitro for cytotoxicity in M14 cell line of Melanoma; conditions: Homo sapiens, read-out: Log TGI (converted); procedure, shortened: as §2
SF-295 = test: Tested in vitro for cytotoxicity in SF-295 cell line of CNS Cancer; conditions: Homo sapiens, read-out: Log TGI (converted); procedure, shortened: as §2
SK-OV-3 = test: Tested in vitro for cytotoxicity in SK-OV-3 cell line of Ovarian Cancer; conditions: Homo sapiens, read-out: Log TGI (converted); procedure, shortened: as §1
HCT-15 = test: Tested in vitro for cytotoxicity in HCT-15 cell line of Colon Cancer; conditions: Homo sapiens, read-out: Log TGI (converted); procedure, shortened: as §2
IGROV-1 [6] = test: Tested in vitro for cytotoxicity in IGROV1 cell lines; conditions: Homo sapiens; procedure, shortened: as §2
SN12C = test: Tested in vitro for cytotoxicity in SN12C cell line of Renal cancer; conditions: Homo sapiens, read-out: Log TGI (converted); procedure, shortened: as §1

## COc1ccc2[nH]c3c(C)c4c(c(C)c3c2c1)CN(C)C=C4
SNB-75
  TGI: 0.794 µM
CCRF-CEM [1]
  TGI: 15.8 µM
SK-MEL-2
  TGI: 10 µM
SF-539
  TGI: 2 µM
SK-MEL-5
  TGI: 10 µM
CCRF-CEM [2]
  GI50: 2.64 µM
DMS-114
  GI50: 0.525 µM
HL-60
  TGI: 63.1 µM
CAKI-1 [3]
  GI50: 20.1 µM
RXF 393
  TGI: 31.6 µM
UACC-62
  TGI: 20 µM
UACC-257
  TGI: 20 µM
OVCAR-8
  TGI: 15.8 µM
HT-29
  TGI: 25.1 µM
CAKI-1 [4]
  TGI: 31.6 µM
NCI-H322M
  TGI: 15.8 µM
KM12
  TGI: 15.8 µM
IGROV-1 [5]
  TGI: 39.8 µM
A549
  TGI: 50.1 µM
SR
  TGI: 63.1 µM
DMS-273
  TGI: 12.6 µM
NCI-H23
  TGI: 3.98 µM
HOP-62
  TGI: 3.16 µM
HOP-92
  TGI: 25.1 µM
K562
  TGI: > 100 µM
M14
  TGI: 25.1 µM
SF-295
  TGI: 7.94 µM
SK-OV-3
  TGI: 63.1 µM
HCT-15
  TGI: > 100 µM
IGROV-1 [6]
  GI50: 1.68 µM
SN12C
  TGI: 0.794 µM
